Assay: Toxicity liver stage against HepG2, at 10uM
Type: cell-based
Design: test concentration 10 uM, cell line HepG2-A16-CD81EGFP
Settings: human, HepG2-A16-CD81EGFP cells; read-out: INHIBITION
In short: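 Uninfected HepG2-A16-CD81EGFP cells, 3 × 10^3 per well, 1536-well, plated on prespotted compound at 10 μM final, parasite-free screening media added to match infected plates; puromycin 10 μM positive, DMSO 0.5% negative; run in parallel with 48 h PbLuc assay at 37 °C, 5% CO2; viability by CellTiter-Glo luminescence, normalized to controls.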

Structure (SMILES) | cytotoxicity at 10 µM [%]
Cc1ccc(CN2C[C@H]3CN(Cc4ccccc4Cl)CCN3C2=O)cc1 | -10.3
O=C(C1CCOCC1)N1CCN2C(=O)N(Cc3ccc(F)cc3)C[C@H]2C1 | -1.34
COc1ccc2c(ccn2CCC(=O)Nc2n[nH]c(C(C)C)n2)c1 | 3.3
O=S(=O)(NCCC(O)c1cccs1)c1ccccc1Cl (stereo unspecified) | 1.87
CC(=O)N1CCN(C(=O)Nc2ccccc2)CC2(CC(=O)N(C)C2)C1 (stereo unspecified) | -8.93
Cc1ccc(S(=O)(=O)N2C[C@@H]3CCN[C@@H]3C2)cc1 | 2.94
O=C(Nc1nc2c(s1)CN(S(=O)(=O)C1CC1)CC2)c1c(F)cccc1F | -14.1
O=C(c1nc(-c2ccc3cc[nH]c3c2)no1)N1CCCC1 | -3.29
COCC1COCCC12CCN(C(=O)CCOc1ccccc1)CC2 (stereo unspecified) | -18.7
Cn1nc(C(=O)NCc2ccccn2)c2c1CCS(=O)(=O)C2 | 7.21
Cc1cc(C)nc(N(C)CCn2ccnc2C)n1 | -5.42
CC1CCc2nn(CCNC(=O)Cc3cccs3)c(=O)cc2C1 (stereo unspecified) | 6.83
O=C(Nc1cccnc1)Nc1ccn(CC(F)F)n1 | -4.63
OCCN1CCCCC1C1OCCO1 (stereo unspecified) | 6.66
Cc1cccc(C(=O)N(C)CC(=O)N2CCCC2)c1C | -0.291
CC(C)(CNC(=O)Nc1cccc(-c2nccs2)c1)C(N)=O | -10
CC(Nc1cccc2c1OCCO2)C(=O)NC(N)=O (stereo unspecified) | 2.76
Cc1cccc(OCC(O)CNCc2c(C)nn(C)c2N(C)C)c1 (stereo unspecified) | -2.45
COc1ccc(C2CCCN2S(=O)(=O)N(C)C)cc1 (stereo unspecified) | 5.08
Cc1cccc(C(=O)Nc2cccc3c2CCCC3)n1 | -2.35
O=S1(=O)CCC(N2CCN(c3cc(C(F)(F)F)ccn3)CC2)C1 (stereo unspecified) | -3.97
CCCn1ccnc1SCCNS(=O)(=O)c1ccccc1 | -12.8
Cc1cnn(CC(C)NCC(=O)NCCc2cccs2)c1 (stereo unspecified) | 6.41

Structure (SMILES) | cytotoxicity at 10 µM [%]
CC(C)c1n[nH]c(C2CN(C(=O)CCCn3cccn3)CCO2)n1 (stereo unspecified) | -7.85
CN(CCc1cn[nH]c1)C(=O)C1CC(=O)N(Cc2ccccn2)C1 (stereo unspecified) | -6.47
NC(=O)CN1CCC(C(=O)NCc2ccc3c(c2)OCCCO3)CC1 | -6.42
O=c1n(CC2COCCO2)nc(CC2CCNCC2)n1-c1ccccc1 (stereo unspecified) | -3.41
Cc1nn(CC(=O)NCCc2ccncc2)c(=O)n1Cc1ccccc1 | 18.5
COCCOCC(=O)N1CCCC(c2ncc[nH]2)C1 (stereo unspecified) | -4.59
COc1ccc(NC(=O)CCC2CCCN(S(=O)(=O)C3CC3)C2)c(C)c1 (stereo unspecified) | -3.41
Nc1nnc(CCCNc2ncnc3c2CCN(C(=O)C2CC2)C3)s1 | -3.94
CCCNc1ncc(CN2CCOC(Cc3cccc(F)c3)C2)cn1 (stereo unspecified) | -8.65
COc1cccc2c1OCC(C(=O)N1CCN(C3CCCC3)C(=O)C1)C2 (stereo unspecified) | -4.9
CCn1ncc2[nH]c(-c3ccc(OC)c(COC)c3)nc21 | 6.34
Cc1cc(NCc2ccc(CO)cc2)n2nc(C)cc2n1 | -7.38
CC(=O)N1CCc2c(nc(-c3ccccn3)nc2N(C)CC(O)CO)C1 (stereo unspecified) | -12.2
Cc1cc(N(C)Cc2cc(C)on2)n2nc(C)c(C)c2n1 | 19.2
CCc1nc2n(n1)CC(NCc1cc(OC)c3c(c1)OCCO3)CC2 (stereo unspecified) | -4.93
Cn1cnnc1C1CCCN(C(=O)NCCCn2cccn2)C1 (stereo unspecified) | -5.42
Cc1nc(C)n(CC2CCCCN2Cc2cscn2)n1 (stereo unspecified) | -5.26
Cc1nc(C)n(CC2CCCN2Cc2cnc(C)s2)n1 (stereo unspecified) | 0.0757
CC(=O)Nc1nc(C(=O)NC(C)c2ccc(F)cc2)cs1 (stereo unspecified) | -0.168
CN(C)C(=O)COCc1cncc2c1CCN(Cc1ccccc1)C2 | -4.24
O=C(N[C@@H]1CN(C2CCCC2)C[C@@H]2CCCO[C@@H]21)c1cnccn1 | -1.58
CCN1C(=O)CCC12CCC(NC(=O)c1cc(C)on1)CC2 (stereo unspecified) | -0.0663
CN1CCc2c(sc3c2C(=O)NC(C=Cc2ccccc2)N3)C1 (stereo unspecified) | 6.33

Reference: ChEMBL document CHEMBL4513216, “Probing the Open Global Health Chemical Diversity Library for Multistage-Active Starting Points for Next-Generation Antimalarials” (ACS Infect Dis, 2020)
